From ChEMBL document CHEMBL1134664, “Influence of polyamine architecture on the transport and topoisomerase II inhibitory properties of polyamine DNA-intercalator conjugates” (J Med Chem, 2001)

Legend:
L1210 [1] = assay: Cytotoxicity against murine leukemia (L1210) cells was determined at 94h; assay type: functional, cell-based; conditions: Mus musculus, L1210, 94 h
Summary of the method: (§1)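 L1210 murine leukemia cells in early to mid log phase (under 5% trypan blue positive before the start) were grown at 37 °C in 5% CO2 in 96-well plates with increasing drug concentrations for the stated time. A methotrexate positive control was included in every trial. Viability was read by colorimetric NAD(P)H-dependent formazan production, and the IC50 was taken from this.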

L1210 [2] = assay: Cytotoxicity against murine leukemia (L1210) cells was determined at 47h; assay type: functional, cell-based; conditions: Mus musculus, L1210, 47 h; summary of the method: as §1

`CCCCNc1c2ccccc2nc2ccccc12` gave an IC50 (L1210 [1]) of 2 µM and an IC50 (L1210 [2]) of 2 µM.
With `NCCCNCCCCN(CCCN)CCCCNc1ccnc2cc(Cl)ccc12` the IC50 (L1210 [1]) was > 100 µM and the IC50 (L1210 [2]) was > 100 µM.
For `NCCCN(CCCCNCc1c2ccccc2cc2ccccc12)CCCCN(CCCN)CCCCNCc1c2ccccc2cc2ccccc12`, the IC50 (L1210 [1]) was 61 µM and the IC50 (L1210 [2]) was 44 µM.
`NCCCCN(CCCN)CCCCNCc1c2ccccc2cc2ccccc12` showed an IC50 (L1210 [1]) of 6 µM and an IC50 (L1210 [2]) of 13 µM.
With `NCCCCN(CCCN)CCCCCNc1c2ccccc2nc2ccccc12` the IC50 (L1210 [1]) was > 100 µM and the IC50 (L1210 [2]) was > 100 µM.
`NCCCN(CCCCCNCc1c2ccccc2cc2ccccc12)CCCCN(CCCN)CCCCCNCc1c2ccccc2cc2ccccc12` gave an IC50 (L1210 [1]) of 25 µM and an IC50 (L1210 [2]) of 18 µM.
In the case of `NCCCCN(CCCN)CCCCNc1c2ccccc2nc2ccccc12`, the IC50 (L1210 [1]) is reported as 55 µM and the IC50 (L1210 [2]) is reported as 75 µM.
Work on `NCCCN(CCCCNc1c2ccccc2nc2ccccc12)CCCCN(CCCN)CCCCNc1c2ccccc2nc2ccccc12` yielded an IC50 (L1210 [1]) of 74 µM and an IC50 (L1210 [2]) of 40 µM.
Compound `NCCCN(CCCCCNc1c2ccccc2nc2ccccc12)CCCCN(CCCN)CCCCCNc1c2ccccc2nc2ccccc12` has an IC50 (L1210 [1]) of 23 µM and an IC50 (L1210 [2]) of 17 µM.
`NCCCCN(CCCN)CCCCCNCc1c2ccccc2cc2ccccc12` showed an IC50 (L1210 [1]) of 5 µM and an IC50 (L1210 [2]) of 7 µM.
`NCCCNCCCCN(CCCN)CCCCNc1c2ccccc2nc2ccccc12` showed an IC50 (L1210 [1]) of 17 µM and an IC50 (L1210 [2]) of 23 µM.
